The target of data set [1] is T1, PTP1B (Homo sapiens, UniProt P18031).
T1 sequence (P18031 1-435): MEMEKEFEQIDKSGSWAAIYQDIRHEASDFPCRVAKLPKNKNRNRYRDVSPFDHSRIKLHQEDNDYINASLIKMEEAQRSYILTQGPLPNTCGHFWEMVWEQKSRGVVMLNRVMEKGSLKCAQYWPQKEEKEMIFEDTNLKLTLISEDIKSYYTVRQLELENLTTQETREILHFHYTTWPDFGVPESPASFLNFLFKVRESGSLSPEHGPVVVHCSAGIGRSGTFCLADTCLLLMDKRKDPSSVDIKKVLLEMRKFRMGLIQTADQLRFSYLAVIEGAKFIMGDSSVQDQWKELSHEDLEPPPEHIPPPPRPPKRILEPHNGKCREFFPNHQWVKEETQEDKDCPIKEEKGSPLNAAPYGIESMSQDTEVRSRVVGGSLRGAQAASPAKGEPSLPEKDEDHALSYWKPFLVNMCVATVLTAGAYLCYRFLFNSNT
In words: PTP1B inhibition assay using pNPP. It counts as biochemical.

Data set [2] concerns the target T2, human monoamine oxidase A (hMAO-A) (Homo sapiens, UniProt P21397).
T2 sequence (P21397 1-527): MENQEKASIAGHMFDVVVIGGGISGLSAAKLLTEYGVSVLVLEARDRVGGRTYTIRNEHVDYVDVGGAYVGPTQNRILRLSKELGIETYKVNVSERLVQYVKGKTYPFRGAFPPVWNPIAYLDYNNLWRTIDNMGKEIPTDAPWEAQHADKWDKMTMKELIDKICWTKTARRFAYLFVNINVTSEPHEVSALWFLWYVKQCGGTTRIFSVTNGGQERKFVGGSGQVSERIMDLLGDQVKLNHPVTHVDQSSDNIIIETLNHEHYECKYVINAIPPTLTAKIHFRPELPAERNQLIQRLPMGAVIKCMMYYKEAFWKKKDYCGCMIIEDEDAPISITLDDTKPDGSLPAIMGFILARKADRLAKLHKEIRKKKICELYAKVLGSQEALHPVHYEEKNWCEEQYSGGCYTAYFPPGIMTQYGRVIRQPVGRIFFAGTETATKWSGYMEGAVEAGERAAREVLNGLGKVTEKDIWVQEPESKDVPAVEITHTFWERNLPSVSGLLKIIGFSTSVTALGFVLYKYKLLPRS
In words: hMAO-A inhibition chemiluminescent assay. In kind it is biochemical.

In data set [3] the target is T1, PTP1B. In words: Enzyme kinetics of PTP1B inhibition. As to conditions: for Ki: secondary plots. It counts as biochemical. The method in brief:
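Human recombinant PTP1B (0.5 unit) in pH 6.0 buffer (50 mM citrate, 0.1 M NaCl, 1 mM EDTA, 1 mM DTT) was preincubated with or without test compound for 10 min at 37 °C. pNPP substrate was then added at three concentrations and incubated for 20 min at 37 °C. NaOH stopped the reaction, and p-nitrophenol was read at 405 nm. Km and Vmax came from Lineweaver–Burk plots, with Dixon plots also used. Ki, Kic and Kiu came from secondary plots.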

The target of another data set is T3, hMAO-A (Homo sapiens, UniProt P21397).
T3 sequence (P21397 1-527): T2 sequence (P21397 1-527)
Kind of data set: Enzyme kinetics of hMAO-A inhibition. It counts as biochemical. As to conditions: Lineweaver–Burk plot. The method in brief: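 hMAO-A activity measured by chemiluminescent MAO-Glo assay, with MAO substrate at three concentrations, with or without test compound. Lineweaver–Burk plots (with Dixon plots) gave Km, Vmax and inhibition mode. Ki, Kic and Kiu came from secondary plots.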

A further data set relates to HepG2 cells. Kind of data set: Cytotoxicity, cell viability by MTT assay. It counts as cell-based, human. As to conditions: up to 100 μM. In outline: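 HepG2 cells were subcultured in MEM with 10% FBS, refreshing the medium every 48 h until confluent. They were then seeded in 96-well plates, and viability after test-compound exposure was assessed by MTT assay.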
For orientation: Formazan colour is commonly taken as a measure of viable cells.

For data set [4], the system named is insulin-resistant HepG2 cells. In words: 2-NBDG glucose uptake assay. It counts as cell-based, human. As to conditions: for relative glucose uptake percentage: insulin-stimulated 2-NBDG uptake. The method in brief: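 Insulin-resistant HepG2 cells (grown in 10% FBS MEM; resistance induced by a previously reported method) treated with test compound at 12.5, 25 and 50 μM and stimulated with 10–6 M insulin. Uptake of the fluorescent glucose analogue 2-NBDG read fluorimetrically on a plate reader. Rosiglitazone (10 μM) served as reference. Triplicate experiments, mean ± standard deviation.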

The subject of data set [5] is PTP1B expression in insulin-resistant HepG2 cells. Kind of data set: Western blot of PTP1B expression level. It counts as cell-based, human. As to conditions: 24 h treatment.
In data set [6] the test system is IRS-1/PI3K/Akt signaling pathway in insulin-resistant HepG2 cells. Kind of data set: Western blot of IRS-1/PI3K/Akt signaling pathway. It counts as cell-based, human. (In general: Immunoblotting shows a protein as a band on a membrane.)
Data set [7] deals with PEPCK and G6Pase expression in insulin-resistant HepG2 cells. In words: Western blot of PEPCK and G6Pase expression levels. In kind it is cell-based, human.

Here are results for two compounds from publication PMC6682096 (ACS Omega, 2019).

As a reminder, the IC50 is the concentration that inhibits the measured activity by half. Lower therefore signals greater potency in that assay. In general, Ki refers to the equilibrium dissociation constant of an inhibitor or competing ligand from its target. High values mean lower affinity, low ones higher affinity.

Entries after “also recorded” stand apart in the source; their conditions may differ.

Take `COc1cc(O)c2c(O)c3c(=O)cc(C)oc3cc2c1` [rubrofusarin]: the IC50 at PTP1B [1] was 17 ± 0.49 µM; in data set [2] it was 5.9 ± 0.99 µM. Moreover, on PTP1B [3] (Lineweaver–Burk plot), the PTP1B inhibition type entry is on record as “mixed-competitive”. The Ki at PTP1B [3] (PTP1B inhibition Ki value (Kic), binding constant of the inhibitor with the free enzyme) worked out at 6.99 µM; at PTP1B [3] (PTP1B inhibition Ki value (Kiu), binding constant of the inhibitor with the enzyme–substrate complex), 18.3 µM. For the same compound, on hMAO-A, the hMAO-A inhibition type entry is recorded as “mixed-competitive”. Also, in the data set with HepG2 cells, the “cytotoxicity (cell viability)” value was “showed toxicity at 100 μM; also recorded: nontoxic up to a 50 μM concentration”. Moreover, the results for the “relative glucose uptake percentage” value in [4] (12.5 μM), in [4] (25 μM) and in data set [4] (50 μM) were 68.54%, 81.27% and 98.47%, respectively. The PTP1B expression entry in data set [5] is reported as “inhibited PTP1B expression in a dose-dependent manner; also recorded: at 50 μM concentration significantly reduced the expression”. Also, in data set [6], the “expression of total IRS-1 and p-IRS-1 (Tyr 895)” value was “dose-dependently increased the expression of total IRS-1 and p-IRS-1 (Tyr 895)”. Moreover, the “relative abundances of p-PI3K and p-Akt” value in data set [6] was “in a dose-dependent manner increased the relative abundances of p-PI3K and p-Akt”. Besides, the “expressions of PEPCK and G6Pase” value in [7] was “downregulate the expressions of PEPCK and G6Pase”.
In turn, `CN(CCOc1ccc(CC2SC(=O)NC2=O)cc1)c1ccccn1` (stereo not drawn) [Rosiglitazone, reference compound] returned an insulin-stimulated glucose uptake in [4] (10 μM, 2-NBDG) of 118.52%.
